Among the data in ChEMBL document CHEMBL1955742, “Synthesis and SAR studies of phenanthroindolizidine and phenanthroquinolizidine alkaloids as potent anti-tumor agents” (2012) are GI50 and inhibition values, retold here.

Structures are written as SMILES.

Holding throughout (type): functional
Experiment [1] relates to HL-60. The experiment is described as follows: Antiproliferative activity against human HL60 cells after 72 hrs by SRB assay. The settings on record: Homo sapiens, HL-60, 72 h. A digest of the protocol:
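HL60 human promyelocytic leukemia cells were seeded and grown for 24 h, then given compounds and cultured for another 72 h. Read-out was SRB, per the table footnote. GI50 was obtained by the Logit method from three or more independent experiments.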
(In SRB staining, fixed cells bind dye roughly in proportion to their protein.)

The subject of experiment [2] is A549. The experiment is described as follows: Antiproliferative activity against human A549 cells after 72 hrs by MTT assay. The settings on record: Homo sapiens, A549, 72 h. Put shortly: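 A549 human lung adenocarcinoma epithelial cells were seeded and grown for 24 h, then exposed to compounds for a further 72 h. Proliferation was read by MTT, as assigned in the table footnote. GI50 was calculated by the Logit method from at least three independent experiments.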

For experiment [3], the system named is HL-60. The experiment is described as follows: Antiproliferative activity against human HL60 cells at 10^-8 mol/L after 72 hrs by SRB assay. As to conditions: HL-60, 72 h.
In experiment [4] the test system is HL-60. The experiment is described as follows: Antiproliferative activity against human HL60 cells at 10^-7 mol/L after 72 hrs by SRB assay. As to conditions: HL-60, 72 h.
Experiment [5] relates to HL-60. In words: Antiproliferative activity against human HL60 cells at 10^-6 mol/L after 72 hrs by SRB assay. The settings on record: HL-60, 72 h.
Experiment [6] deals with A549. The experiment is described as follows: Antiproliferative activity against human A549 cells at 10^-6 mol/L after 72 hrs by MTT assay. The settings on record: A549, 72 h. (In general: Tetrazolium assays rely on reduction of a dye to a coloured formazan, in cell work by metabolically active cells.)
The test system of experiment [7] is A549. The experiment is described as follows: Antiproliferative activity against human A549 cells at 10^-8 mol/L after 72 hrs by MTT assay. The settings on record: A549, 72 h.
The subject of experiment [8] is A549. The experiment is described as follows: Antiproliferative activity against human A549 cells at 10^-7 mol/L after 72 hrs by MTT assay. The settings on record: A549, 72 h.

The term GI50 denotes the concentration giving 50% growth inhibition. A lower GI50 goes with more potent growth inhibition. What is called inhibition is the drop in the measured response relative to a control, in per cent. A low value points to a weak effect.

Take `COc1ccc2c3c(c4cc(OC)c(OC)cc4c2c1)CN1CCCC[C@H]1C3`: the GI50 in the experiment with HL-60 [1] was 600 nM; with A549 [2] it was 700 nM.

On to `COc1ccc2c3c(c4cc(OC)c(OC)cc4c2c1)CN1CCCC[C@@H]1C3`, for which the values for the GI50 in the experiment on HL-60 [1] and in the experiment with A549 [2] were 500 nM and 900 nM, respectively.

`COc1cc2c3c(c4cc(OC)c(OC)cc4c2cc1OC)[C@H](O)[C@@H]1CCCCN1C3`: the GI50 worked out at 300 nM with HL-60 [1] and 400 nM in the experiment on A549 [2].

On to `COc1cc2c3c(c4cc(OC)c(OC)cc4c2cc1OC)[C@@H](O)[C@H]1CCCCN1C3`, for which the figures for the GI50 in the experiment with HL-60 [1] and in the experiment on A549 [2] were under 1 nM and 70 nM, respectively.

As to `COc1ccc2c3c(c4cc(OC)c(OC)cc4c2c1)[C@H](O)[C@@H]1CCCCN1C3`, the GI50 is 40 nM in the experiment on HL-60 [1] and 1000 nM in the experiment with A549 [2].

For `COc1ccc2c3c(c4cc(OC)c(OC)cc4c2c1)CN1CCCC[C@H]1[C@H]3O`, the GI50 with HL-60 [1] was under 1 nM; in the experiment on A549 [2] it was 400 nM.

Regarding `COc1ccc2c3c(c4cc(OC)c(OC)cc4c2c1)CN1CCCC[C@@H]1[C@@H]3O`, the GI50 in the experiment with HL-60 [1] is under 1 nM; in the experiment on A549 [2], 300 nM.

Take `COc1cc2c3c(c4cc(OC)c(OC)cc4c2cc1OC)[C@H](O)[C@@H]1CCCN1C3`: the inhibition at 0.01 µM was determined as 34.5% in the experiment on HL-60 [3] and 17.1% with A549 [7]. Moreover, the inhibition at 0.1 µM in the experiment on HL-60 [4] came out at 59.5%; in the experiment on A549 [8] it was 55%. Besides, the inhibition at 1 µM in the experiment on HL-60 [5] was 85%; with A549 [6], 80.9%. For the same compound, in the experiment on A549 [2], the GI50 was found to be 670 nM.

On to `COc1cc2c3c(c4cc(OC)c(OC)cc4c2cc1OC)[C@@H](O)[C@@H]1CCCN1C3`, for which the inhibition at 0.01 µM was 3.9% in the experiment with HL-60 [3] and 5.2% in the experiment on A549 [7]. Also, the inhibition at 0.1 µM in the experiment on HL-60 [4] and in the experiment with A549 [8] was 8.2% each time. Also, the inhibition at 1 µM came to 49.8% in the experiment on HL-60 [5] and 50% in the experiment on A549 [6].

Take `COc1ccc2c3c(c4cc(OC)c(OC)cc4c2c1)[C@@H](O)[C@H]1CCCCN1C3`: the GI50 is under 1 nM in the experiment on HL-60 [1] and 20 nM in the experiment on A549 [2].

Turning to `COc1cc2c3c(c4cc5c(cc4c2cc1OC)OCO5)CC1CCCN1C3` (racemic), the inhibition at 0.01 µM was 11.7% in the experiment on HL-60 [3] and 15.9% in the experiment with A549 [7]. The values for the inhibition at 0.1 µM in the experiment on HL-60 [4] and in the experiment with A549 [8] were 9.4% and 22.4%, respectively. Further, the inhibition at 1 µM in the experiment with HL-60 [5] is 62.9%; in the experiment with A549 [6] it was 70.3%.

For `COc1cc2c3c(c4cc5c(cc4c2cc1OC)OCO5)CN1CCCC1C3` (racemic), the figures for the inhibition at 0.01 µM in the experiment with HL-60 [3] and with A549 [7] were 14.8% and 16.9%, respectively. Further, the results for the inhibition at 0.1 µM with HL-60 [4] and in the experiment with A549 [8] were 56.4% and 51.6%, respectively. In addition, the inhibition at 1 µM is 88.4% with HL-60 [5] and 80.9% in the experiment with A549 [6].

As to `c1c2c(cc3c1c1c(c4cc5c(cc43)OCO5)CN3CCCC3C1)OCO2` (racemic), the inhibition at 0.01 µM in the experiment with HL-60 [3] was 10.4%; with A549 [7], 5.7%. Moreover, the inhibition at 0.1 µM with HL-60 [4] stood at 8.3%; in the experiment on A549 [8] it was 5.2%. The inhibition at 1 µM with HL-60 [5] stood at 13.6%; with A549 [6] it was 40.8%.

For the compound `COc1cc2c3c(c4cc5c(cc4c2cc1OC)OCCO5)CC1CCCN1C3` (racemic), the figures for the inhibition at 0.01 µM with HL-60 [3] and in the experiment with A549 [7] were 3.8% and 14%, respectively. Besides, the inhibition at 0.1 µM in the experiment with HL-60 [4] was 37%; in the experiment with A549 [8] it was 58.2%. Besides, the inhibition at 1 µM with HL-60 [5] is 83.1%; in the experiment on A549 [6], 87.4%. In the experiment with A549 [2], this compound displayed a GI50 of 360 nM.

In the case of `COc1cc2c3c(c4cc5c(cc4c2cc1OC)OCCO5)CN1CCCC1C3` (racemic), the inhibition at 0.01 µM amounted to 16% with HL-60 [3] and 2.1% in the experiment with A549 [7]. In addition, the inhibition at 0.1 µM with HL-60 [4] was determined as 52.2%; with A549 [8], 78.9%. Also, the inhibition at 1 µM came to 84.4% in the experiment on HL-60 [5] and 85.6% with A549 [6]. For the same compound, it took 970 nM to inhibit growth in the experiment with A549 [2] by half (GI50).

Take `c1c2c(cc3c1c1c(c4cc5c(cc43)OCCO5)CN3CCCC3C1)OCCO2` (racemic): the figures for the inhibition at 0.01 µM in the experiment on HL-60 [3] and in the experiment on A549 [7] were 0% and 8.7%, respectively. In addition, the inhibition at 0.1 µM in the experiment with HL-60 [4] stood at 8.2%; in the experiment with A549 [8], 6.3%. The values for the inhibition at 1 µM in the experiment on HL-60 [5] and with A549 [6] were 11.2% and 38.6%, respectively.

As to `COc1ccc2c3c(c4cc(OC)c(OC)cc4c2c1)C[C@H]1CCCN1C3` [(-)-ANTOFINE], the figures for the GI50 with HL-60 [1] and in the experiment with A549 [2] were under 1 nM and 10 nM, respectively.

In the case of `COc1cc2c3c(c4cc(OC)c(OC)cc4c2cc1OC)CN1CCC[C@H]1C3` [(S)-TYLOPHORINE], the GI50 in the experiment on HL-60 [1] stood at 10 nM; with A549 [2] it was 700 nM.

In the case of `COc1ccc2c3c(c4cc(OC)c(OC)cc4c2c1)C[C@H]1CCCCN1C3` [CRYPTOPLEURINE], the GI50 in the experiment on HL-60 [1] and in the experiment on A549 [2] was under 1 nM in each case.

Take `COc1ccc2c3c(c4cc(OC)c(OC)cc4c2c1)C[C@@H]1CCCN1C3` [HYPOESTESTATIN 1]: the GI50 was found to be 200 nM in the experiment on HL-60 [1] and 300 nM with A549 [2].

As to `COc1cc2c3c(c4cc(OC)c(OC)cc4c2cc1OC)CN1CCC[C@@H]1C3` [TYLOPHORINE], the GI50 stood at 100 nM in the experiment on HL-60 [1] and 500 nM in the experiment with A549 [2].
